This note sets out measurements from PMC3918441 (Cell reports, 2014).

Assay [1] relates to KDM5B PHD3 finger. The experiment in a line: 1H,15N HSQC NMR titration, KDM5B PHD3. In kind it is binding, human. The note with it: WT PHD3; 1H,15N HSQC titration, 298K, 0.1 mM protein, 12-mer peptides. Summed up: (§1)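 1H,15N HSQC titration of uniformly 15N-labeled PHD3 at 0.1 mM, wild type or mutated (including D1506R). Spectra recorded with increasing concentrations of 12-mer histone tail peptides and superimposed. Per-residue normalized chemical shift changes calculated as Δδ = √[(ΔδH)² + (ΔδN/5)²].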

The test system of assay [2] is KDM5B PHD3 mutants (W1502, W1512, D1506R). Description: Binding to KDM5B PHD3 mutants. Details: species or system human. The following applies: Fig. 6c-e. A digest of the protocol:
as §1

Assay [3] deals with KDM5B PHD3 finger. Description: Tryptophan fluorescence titration, KDM5B PHD3. In kind it is binding, human. The note with it: WT PHD3; NMR and fluorescence spectroscopy. A digest of the protocol:
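Tryptophan fluorescence at 25 °C: PHD3 in PBS titrated with increasing histone peptide concentrations. Excitation 295 or 280 nm; emission scanned 305–405 nm in 0.5 nm steps with 1 s integration; three scans averaged. Kd from nonlinear least-squares fit of intensity change to a quadratic binding equation; mean of three separate experiments, error as standard deviation.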

Another assay deals with T1, KDM5B PHD1 finger (Homo sapiens, UniProt Q9UGL1).
T1 sequence (Q9UGL1 309-359 limits assumed): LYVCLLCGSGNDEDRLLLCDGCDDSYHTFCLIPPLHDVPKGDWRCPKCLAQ
The experiment in a line: 1H,15N HSQC NMR titration, KDM5B PHD1. It is filed as binding. The note with it: WT PHD1; NMR spectra, 298K, 0.1 mM 15N-labeled protein, 12-mer peptide. A digest of the protocol: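 Uniformly 15N-labeled wild-type PHD1 at 0.1 mM; 1H,15N HSQC spectra recorded over increasing concentrations of 12-mer histone tail peptides. Normalized shift change Δδ = √[(ΔδH)² + (ΔδN/5)²] in ppm. Kd obtained by nonlinear least-squares fit of Δδ against peptide and protein concentrations to a quadratic binding equation.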

Regarding “H3K4me1: H3K4me1 peptide, residues 1-12 of H3, monomethylated lysine 4”, the “pattern of chemical shift changes in HSQC spectra of PHD3” value (shortened to “pattern of chemical shift changes”) with KDM5B PHD3 finger [1] is on record as “almost identical pattern of chemical shift changes”.
Regarding “H3K4me2: H3K4me2 peptide, residues 1-12 of H3, dimethylated lysine 4”, in the assay with KDM5B PHD3 finger [1], the “pattern of chemical shift changes” value is “almost identical pattern of chemical shift changes”.
In the case of “H3K4me3: trimethylated H3K4me3 peptide, 12-mer histone tail peptide; biotinylated in pull-downs”, in assay [2] (acidic D1506 replaced with an arginine), the “interaction with PHD3 D1506R mutant” value is recorded as “reduced it”. For the same substance, the “interaction with PHD3 W1502 and W1512 mutants” value in assay [2] (mutation of W1502 and W1512) is reported as “disrupted interaction”. Besides, the “preference of PHD3 among H3K4me3/2/1/0” value in the assay on KDM5B PHD3 finger [3] is “only slight preference for the trimethylated state of H3K4”. The affinity of association result in the assay with KDM5B PHD1 finger is given as “almost negligible association in the mM range of affinities”. The “pattern of chemical shift changes” value in the assay with KDM5B PHD3 finger [1] is on record as “almost identical pattern of chemical shift changes”.
